In brackets after ≈: the same amount, converted by molar mass.
How the values were obtained:
Type in all cases: functional
Candida tropicalis [1] = assay: Antifungal activity against Candida tropicalis clinical isolate after 20 hrs by agar dilution method
Candida albicans [2] = assay: Antifungal activity against Candida albicans after 20 hrs by agar dilution method
How it was run: (§1)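 Clinical Candida isolates purified and subcultured on SC, SCC and PDA media before testing. Compounds were dissolved in DMSO as a stock, then diluted into solid PDA medium to final concentrations of 0.0312 to 256.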

Candida albicans [3] = assay: Antifungal activity against Candida albicans clinical isolate after 20 hrs by agar dilution method
Candida albicans [4] = assay: Fungicidal activity against Candida albicans clinical isolate by micro dilution method
Candida albicans [5] = assay: Fungicidal activity against Candida albicans by micro dilution method
Candida dubliniensis [6] = assay: Antifungal activity against Candida dubliniensis after 20 hrs by agar dilution method
Pichia kudriavzevii [7] = assay: Antifungal activity against Candida krusei after 20 hrs by agar dilution method
Candida tropicalis [8] = assay: Antifungal activity against Candida tropicalis after 20 hrs by agar dilution method
Candida parapsilosis [9] = assay: Antifungal activity against Candida parapsilosis after 20 hrs by agar dilution method; conditions: Lodderomyces parapsilosis
Nakaseomyces glabratus [10] = assay: Fungicidal activity against Candida glabrata by micro dilution method
Candida tropicalis [11] = assay: Fungicidal activity against Candida tropicalis by micro dilution method
Pichia kudriavzevii [12] = assay: Fungicidal activity against Candida krusei by micro dilution method
Candida parapsilosis [13] = assay: Antifungal activity against Candida parapsilosis clinical isolate after 20 hrs by agar dilution method; conditions: Lodderomyces parapsilosis
Candida tropicalis [14] = assay: Fungicidal activity against Candida tropicalis clinical isolate by micro dilution method
Candida dubliniensis [15] = assay: Fungicidal activity against Candida dubliniensis by micro dilution method
Candida parapsilosis [16] = assay: Fungicidal activity against Candida parapsilosis by micro dilution method; conditions: Lodderomyces parapsilosis
Nakaseomyces glabratus [17] = assay: Antifungal activity against Candida glabrata after 20 hrs by agar dilution method
Candida albicans [18] = assay: Antifungal activity against fluconazole, itraconazole-resistant Candida albicans clinical isolate after 20 hrs by agar dilution method; how it was run: as §1
Klebsiella pneumoniae [19] = assay: Bactericidal activity against Klebsiella pneumoniae clinical isolate after 18 to 24 hrs; conditions: read-out: MBC99.9
Staphylococcus aureus [20] = assay: Antibacterial activity against Staphylococcus aureus after 24 hrs by broth micro dilution method
How it was run: (§2)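 MIC by broth microdilution; growth read visually and spectrophotometrically. MIC taken as the lowest concentration giving complete inhibition of bacterial growth.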

Staphylococcus aureus [21] = assay: Antibacterial activity against Staphylococcus aureus after 24 hrs by disc diffusion method
How it was run: (§3)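 Disk diffusion on agar; activity measured as the halo zone of inhibition around the disk.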

Escherichia coli [22] = assay: Antibacterial activity against Escherichia coli ATCC 25922 after 24 hrs by disc diffusion method; how it was run: as §3
Pseudomonas aeruginosa [23] = assay: Bactericidal activity against Pseudomonas aeruginosa ATCC 27853 after 18 to 24 hrs; conditions: read-out: MBC99.9
How it was run: (§4)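 MBC taken as the lowest concentration that killed the bacteria completely.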

Staphylococcus aureus [24] = assay: Bactericidal activity against Staphylococcus aureus after 18 to 24 hrs; conditions: read-out: MBC99.9; how it was run: as §4
Candida parapsilosis [25] = assay: Fungicidal activity against Candida parapsilosis clinical isolate by micro dilution method; conditions: Lodderomyces parapsilosis
Escherichia coli [26] = assay: Antibacterial activity against Escherichia coli ATCC 25922 after 24 hrs by broth micro dilution method; conditions: ATCC 25922, 24 h; how it was run: as §2
Klebsiella pneumoniae [27] = assay: Antibacterial activity against Klebsiella pneumoniae clinical isolate after 24 hrs by disc diffusion method
Klebsiella pneumoniae [28] = assay: Antibacterial activity against Klebsiella pneumoniae clinical isolate after 24 hrs by broth micro dilution method
Escherichia coli [29] = assay: Bactericidal activity against Escherichia coli ATCC 25922 after 18 to 24 hrs; conditions: read-out: MBC99.9; how it was run: as §4
Candida albicans [30] = assay: Fungicidal activity against fluconazole, itraconazole-resistant Candida albicans clinical isolate by micro dilution method
Streptococcus pyogenes [31] = assay: Bactericidal activity against Streptococcus pyogenes clinical isolate after 18 to 24 hrs; conditions: read-out: MBC99.9
Streptococcus pyogenes [32] = assay: Antibacterial activity against Streptococcus pyogenes clinical isolate after 24 hrs by broth micro dilution method
Pseudomonas aeruginosa [33] = assay: Antibacterial activity against Pseudomonas aeruginosa ATCC 27853 after 24 hrs by disc diffusion method; how it was run: as §3
Candida tropicalis [34] = assay: Antifungal activity against fluconazole, itraconazole-resistant Candida tropicalis clinical isolate after 20 hrs by agar dilution method; how it was run: as §1
Pseudomonas aeruginosa [35] = assay: Antibacterial activity against Pseudomonas aeruginosa ATCC 27853 after 24 hrs by broth micro dilution method; conditions: ATCC 27853, 24 h; how it was run: as §2
Streptococcus pyogenes [36] = assay: Antibacterial activity against Streptococcus pyogenes clinical isolate after 24 hrs by disc diffusion method

Row | Compound | MIC90 (Candida tropicalis [1]) | MIC90 (Candida albicans [2]) | MIC90 (Candida albicans [3]) | MFC (Candida albicans [4]) | MFC (Candida albicans [5]) | MIC90 (Candida dubliniensis [6]) | MIC90 (Pichia kudriavzevii [7]) | MIC90 (Candida tropicalis [8]) | MIC90 (Candida parapsilosis [9]) | MFC (Nakaseomyces glabratus [10]) | MFC (Candida tropicalis [11]) | MFC (Pichia kudriavzevii [12]) | MIC90 (Candida parapsilosis [13]) | MFC (Candida tropicalis [14]) | MFC (Candida dubliniensis [15]) | MFC (Candida parapsilosis [16]) | MIC90 (Nakaseomyces glabratus [17]) | MBC (Klebsiella pneumoniae [19]) | MIC (Staphylococcus aureus [20]) | MFC (Candida parapsilosis [25]) | other results
1 | CCC(C)n1ncn(-c2ccc(N3CCN(c4ccc(OCC5COC(Cn6cncn6)(c6ccc(Cl)cc6Cl)O5)cc4)CC3)cc2)c1=O (centres undefined) [ITRACONAZOLE] | 1 µg/mL (≈ 1.42 µM) | > 256 µg/mL | 0.12 µg/mL (≈ 0.17 µM) | > 256 µg/mL | > 256 µg/mL | > 256 µg/mL | 0.6 µg/mL (≈ 0.85 µM) | > 256 µg/mL | 0.6 µg/mL (≈ 0.85 µM) | > 256 µg/mL | > 256 µg/mL | 0.12 µg/mL (≈ 0.17 µM) | 0.25 µg/mL (≈ 0.354 µM) | > 256 µg/mL | > 256 µg/mL | 0.5 µg/mL (≈ 0.709 µM) | 0.12 µg/mL (≈ 0.17 µM) | – | – | – | –
2 | CCCCCC[C@@H](O)CC1C(CCC)=NOC1CCCCCCCC(=O)OC (some centres undefined) | 64 µg/mL (≈ 161 µM) | 128 µg/mL (≈ 322 µM) | 32 µg/mL (≈ 80.5 µM) | 256 µg/mL (≈ 644 µM) | 256 µg/mL (≈ 644 µM) | 32 µg/mL (≈ 80.5 µM) | 64 µg/mL (≈ 161 µM) | 64 µg/mL (≈ 161 µM) | 32 µg/mL (≈ 80.5 µM) | 256 µg/mL (≈ 644 µM) | > 256 µg/mL | 128 µg/mL (≈ 322 µM) | 128 µg/mL (≈ 322 µM) | 256 µg/mL (≈ 644 µM) | 256 µg/mL (≈ 644 µM) | 128 µg/mL (≈ 322 µM) | 32 µg/mL (≈ 80.5 µM) | 100 µg/mL (≈ 252 µM) | 25 µg/mL (≈ 62.9 µM) | > 256 µg/mL | MIC90 (Candida albicans [18]): 128 µg/mL (≈ 322 µM); diameter of the inhibition zone (DIZ) (Staphylococcus aureus [21]): 22.6 mm; diameter of the inhibition zone (DIZ) (Escherichia coli [22]): 27.6 mm; MBC (Pseudomonas aeruginosa [23]): 50 µg/mL (≈ 126 µM); MBC (Staphylococcus aureus [24]): 50 µg/mL (≈ 126 µM); MIC (Escherichia coli [26]): 25 µg/mL (≈ 62.9 µM); diameter of the inhibition zone (DIZ) (Klebsiella pneumoniae [27]): 19.2 mm; MIC (Klebsiella pneumoniae [28]): 25 µg/mL (≈ 62.9 µM); MBC (Escherichia coli [29]): 50 µg/mL (≈ 126 µM); MFC (Candida albicans [30]): > 256 µg/mL; MBC (Streptococcus pyogenes [31]): 50 µg/mL (≈ 126 µM); MIC (Streptococcus pyogenes [32]): 25 µg/mL (≈ 62.9 µM); diameter of the inhibition zone (DIZ) (Pseudomonas aeruginosa [33]): 32.5 mm; MIC90 (Candida tropicalis [34]): > 256 µg/mL; MIC (Pseudomonas aeruginosa [35]): 25 µg/mL (≈ 62.9 µM); diameter of the inhibition zone (DIZ) (Streptococcus pyogenes [36]): 23.2 mm
3 | CCCc1cc(CCCCCCCCC(=O)O)on1 | 128 µg/mL (≈ 479 µM) | > 256 µg/mL | > 256 µg/mL | > 256 µg/mL | > 256 µg/mL | 128 µg/mL (≈ 479 µM) | > 256 µg/mL | > 256 µg/mL | 128 µg/mL (≈ 479 µM) | > 256 µg/mL | > 256 µg/mL | > 256 µg/mL | 256 µg/mL (≈ 957 µM) | > 256 µg/mL | 256 µg/mL (≈ 957 µM) | > 256 µg/mL | 128 µg/mL (≈ 479 µM) | > 100 µg/mL | 50 µg/mL (≈ 187 µM) | > 256 µg/mL | diameter of the inhibition zone (DIZ) (Staphylococcus aureus [21]): 19.2 mm; diameter of the inhibition zone (DIZ) (Escherichia coli [22]): 25.7 mm; MBC (Pseudomonas aeruginosa [23]): > 100 µg/mL; MBC (Staphylococcus aureus [24]): 100 µg/mL (≈ 374 µM); MIC (Escherichia coli [26]): 50 µg/mL (≈ 187 µM); diameter of the inhibition zone (DIZ) (Klebsiella pneumoniae [27]): 18.3 mm; MIC (Klebsiella pneumoniae [28]): 50 µg/mL (≈ 187 µM); MBC (Escherichia coli [29]): 100 µg/mL (≈ 374 µM); MBC (Streptococcus pyogenes [31]): 100 µg/mL (≈ 374 µM); MIC (Streptococcus pyogenes [32]): 50 µg/mL (≈ 187 µM); diameter of the inhibition zone (DIZ) (Pseudomonas aeruginosa [33]): 31.2 mm; MIC (Pseudomonas aeruginosa [35]): 100 µg/mL (≈ 374 µM); diameter of the inhibition zone (DIZ) (Streptococcus pyogenes [36]): 21.6 mm
4 | OC(Cn1cncn1)(Cn1cncn1)c1ccc(F)cc1F [FLUCONAZOLE] | 16 µg/mL (≈ 52.2 µM) | > 256 µg/mL | 8 µg/mL (≈ 26.1 µM) | > 256 µg/mL | > 256 µg/mL | 2 µg/mL (≈ 6.53 µM) | 32 µg/mL (≈ 104 µM) | 32 µg/mL (≈ 104 µM) | 4 µg/mL (≈ 13.1 µM) | 128 µg/mL (≈ 418 µM) | 256 µg/mL (≈ 836 µM) | > 256 µg/mL | 0.5 µg/mL (≈ 1.63 µM) | 256 µg/mL (≈ 836 µM) | > 256 µg/mL | 32 µg/mL (≈ 104 µM) | 8 µg/mL (≈ 26.1 µM) | – | – | 1 µg/mL (≈ 3.27 µM) | –
